pEC50, pIC50: −log10 of the molar value.
Experiments:
[1] = tested on: Human immunodeficiency virus 1; assay: Antiviral activity against HIV1 NL4-3 infected in human […] cells assessed as protection against virus-induced cytopathic effect measured on day 5 post infection by MTT assay; assay type: functional, cell-based; details: Human immunodeficiency virus 1, NL4-3, 120 h
Method in brief: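 Values are means of two to three independent experiments, each run in triplicate. The lowest detectable concentration is reported where activity fell below the assay limit.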

[2] = tested on: Human immunodeficiency virus 1; assay: Antiviral activity against HIV1 harboring reverse transcriptase K103N mutant infected in human […] cells assessed as protection against virus-induced cytopathic effect measured on day 5 post infection by MTT assay; assay type: functional, cell-based; details: Human immunodeficiency virus 1, 120 h
[3] = tested on: Human immunodeficiency virus 1; assay: Antiviral activity against HIV1 harboring reverse transcriptase Y181C mutant infected in human […] cells assessed as protection against virus-induced cytopathic effect measured on day 5 post infection by MTT assay; assay type: functional, cell-based; details: Human immunodeficiency virus 1, 120 h
[4] = tested on: Human immunodeficiency virus 1; assay: Antiviral activity against HIV1 harboring reverse transcriptase Y188L mutant infected in human […] cells assessed as protection against virus-induced cytopathic effect measured on day 5 post infection by MTT assay; assay type: functional, cell-based; details: Human immunodeficiency virus 1, 120 h
[5] = tested on: Human immunodeficiency virus 1; assay: Antiviral activity against HIV1 harboring reverse transcriptase K103N /[…] double mutant infected in human […] cells assessed as protection against virus-induced cytopathic effect measured on day 5 post infection by MTT assay; assay type: functional, cell-based; details: Human immunodeficiency virus 1, 120 h
[6] = target: Human immunodeficiency virus type 1 reverse transcriptase (Human immunodeficiency virus 1, UniProt Q72547); assay: Inhibition of HIV1 NL4-3 reverse transcriptase His-tagged p66/p51 associated RNA dependent DNA polymerase activity expressed in Escherichia coli assessed as reduction in [3H]dTTP incorporation using poly(rA)/oligo(dT) as template/primer by scintillation counting analysis
[7] = target: Human immunodeficiency virus type 1 reverse transcriptase (Human immunodeficiency virus 1, UniProt Q72547, Y181I); assay: Inhibition of HIV1 reverse transcriptase p66 Y181I mutant associated RNA dependent DNA polymerase activity expressed in Escherichia coli assessed as reduction in [3H]dTTP incorporation using poly(rA)/oligo(dT) as template/primer by scintillation counting analysis
[8] = Inhibition of HIV1 reverse transcriptase p66 K103N/[…] double mutant associated RNA dependent DNA polymerase activity expressed in Escherichia coli assessed as reduction in [3H]dTTP incorporation using poly(rA)/oligo(dT) as template/primer by scintillation counting analysis; design: species or system Human immunodeficiency virus 1
[9] = target: Human immunodeficiency virus type 1 reverse transcriptase (Human immunodeficiency virus 1, UniProt Q72547, Y181C); assay: Inhibition of HIV1 reverse transcriptase p66 Y181C mutant associated RNA dependent DNA polymerase activity expressed in Escherichia coli assessed as reduction in [3H]dTTP incorporation using poly(rA)/oligo(dT) as template/primer by scintillation counting analysis
[10] = Cytotoxicity against human MT4 cells assessed as cell viability by MTT assay; assay type: cell-based
Method in brief: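 Uninfected MT-4 cells scored for viability by MTT. […] Values are means of two to three independent experiments, each run in triplicate.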

[11] = Selectivity index, ratio of CC50 for human MT4 cells to EC50 for HIV1 NL4-3 infected in human MT4 cells; assay type: toxicity, cell-based; details: read-out: Ratio CC50/EC50
Method in brief: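 SI computed as CC50/EC50, using the MTT-based CC50 in uninfected MT-4 cells and the MTT-based EC50 against HIV-1 NL4-3-induced cell death in MT-4 cells. Experiments were run in triplicate, two to three times.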

[12] = tested on: Human immunodeficiency virus 1; assay: Ratio of EC50 for HIV-1 harboring reverse transcriptase K103N mutant infected in human MT4 cells to EC50 for HIV1 NL4-3 infected in human MT4 cells; assay type: functional
Method in brief: (§1)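 Fold change calculated as EC50 against the stated resistant mutant HIV-1 strain divided by EC50 against wild-type NL4-3. Both EC50s come from MTT read-out of virus-induced death in MT-4 cells, mean of two to three independent experiments each in triplicate.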

[13] = tested on: Human immunodeficiency virus 1; assay: Ratio of EC50 for HIV-1 harboring reverse transcriptase Y181C mutant infected in human MT4 cells to EC50 for HIV1 NL4-3 infected in human MT4 cells; assay type: functional; method in brief: as §1
[14] = tested on: Human immunodeficiency virus 1; assay: Ratio of EC50 for HIV-1 harboring reverse transcriptase Y188L mutant infected in human MT4 cells to EC50 for HIV1 NL4-3 infected in human MT4 cells; assay type: functional; method in brief: as §1
[15] = tested on: Human immunodeficiency virus 1; assay: Ratio of EC50 for HIV-1 harboring reverse transcriptase K103N/[…] double mutant infected in human MT4 cells to EC50 for HIV1 NL4-3 infected in human MT4 cells; assay type: functional; method in brief: as §1
[16] = target: Human immunodeficiency virus type 1 reverse transcriptase (Human immunodeficiency virus 1, UniProt Q72547, K103N); assay: Inhibition of HIV1 reverse transcriptase p66 K103N mutant associated RNA dependent DNA polymerase activity expressed in Escherichia coli assessed as reduction in [3H]dTTP incorporation using poly(rA)/oligo(dT) as template/primer by scintillation counting analysis

Structure (SMILES)	pEC50 [1]	pEC50 [2]	pEC50 [3]	pEC50 [4]	pEC50 [5]	pIC50 [6]	pIC50 [7]	pIC50 [8]	pIC50 [9]	CC50 [10]	selectivity ratio [11]	Ratio EC50 [12]	Ratio EC50 [13]	Ratio EC50 [14]	Ratio EC50 [15]	pIC50 [16]
Cc1cc(C)cc(S(=O)(=O)c2c(C(=O)N[C@@H](C)c3ccccc3F)[nH]c3ccc(Cl)cc23)c1	9.15	6.99	6.17	< 4.29	< 4.29	6.76	4.76	< 5.00	4.76	–	–	–	–	–	–	–
Cc1cc(C)cc(S(=O)(=O)c2c(C(=O)NCC(=O)NCc3ccncn3)[nH]c3ccc(Cl)cc23)c1	9.22	7.71	9.22	6.35	5.64	6.69	6.28	6.08	–	> 48800 nM	> 81400	33	1	>743	>3842	6.26
Cc1cc(C)cc(S(=O)(=O)c2c(C(=O)N[C@H](C)C(=O)NCc3ccco3)[nH]c3ccc(Cl)cc23)c1	9.22	6.51	6.03	< 4.52	< 4.52	6.84	6.56	6.63	–	–	–	–	–	–	–	7.15
Cc1cc(C)cc(S(=O)(=O)c2c(C(=O)NCc3cccc(N)c3)[nH]c3ccc(Cl)cc23)c1	9.15	9.15	9.15	7.62	7.07	7.39	7.19	7.46	–	> 53400 nM	> 76300	1	1	34	123	7.18
Cc1cc(C)cc(S(=O)(=O)c2c(C(=O)N[C@@H](C)C(=O)N[C@@H](C)c3ccncc3)[nH]c3ccc(Cl)cc23)c1	9.22	8.89	9.22	6.21	5.89	6.37	6.36	6.07	–	–	–	–	–	–	–	5.59
Cc1cc(C)cc(S(=O)(=O)c2c(C(=O)N[C@@H](C)C(=O)N[C@H](C)c3ccncc3)[nH]c3ccc(Cl)cc23)c1	9.22	9.22	9.22	6.13	5.90	6.21	5.77	6.31	–	–	–	–	–	–	–	6.52
Cc1cc(C)cc(S(=O)(=O)c2c(C(=O)N[C@H](C)C(=O)N[C@H](C)c3ccncc3)[nH]c3ccc(Cl)cc23)c1	8.42	5.92	5.93	< 4.57	< 4.57	6.39	5.24	4.86	–	–	–	–	–	–	–	4.63
Cc1cc(C)cc(S(=O)(=O)c2c(C(=O)NCc3ccc4nc(N)[nH]c4c3)[nH]c3ccc(Cl)cc23)c1	9.22	7.74	7.10	–	< 5.23	6.56	6.55	6.33	–	5890 nM	> 9810	30	132	–	>9810	6.74
Cc1cc(C)cc(S(=O)(=O)c2c(C(=O)Nc3ccnc(C#N)c3)[nH]c3ccc(Cl)cc23)c1	9.15	9.15	7.19	–	< 5.16	7.64	6.51	6.29	–	6840 nM	> 9770	1	92	–	>9771	7.14
Cc1cc(C)cc(S(=O)(=O)c2c(C(=O)N[C@H](C)C(=O)N[C@@H](C)c3ccncc3)[nH]c3ccc(Cl)cc23)c1	8.72	6.69	6.18	< 4.54	4.71	5.92	5.02	5.07	–	–	–	–	–	–	–	5.45
Cc1cc(C)cc(S(=O)(=O)c2c(C(=O)N[C@@H](C)C(=O)NCc3ccco3)[nH]c3ccc(Cl)cc23)c1	9.22	9.22	8.46	6.15	5.72	6.95	4.85	5.02	–	–	–	–	–	–	–	5.95
Cc1cc(C)cc(S(=O)(=O)c2c(C(=O)N[C@@H](C)C(=O)NCc3ccncn3)[nH]c3ccc(Cl)cc23)c1	9.22	9.22	9.22	6.42	6.11	6.33	5.50	4.85	–	–	–	–	–	–	–	5.54
Cc1cc(C)cc(S(=O)(=O)c2c(C(=O)N[C@H](C)C(=O)NCc3ccncn3)[nH]c3ccc(Cl)cc23)c1	9.22	7.12	6.77	5.24	< 4.61	5.74	5.47	–	–	–	–	–	–	–	–	4.70
Cc1cc(C)cc(S(=O)(=O)c2c(C(=O)NCC(=O)NCc3ccco3)[nH]c3ccc(Cl)cc23)c1	9.22	7.22	> 9.22	5.95	4.73	6.84	6.34	6.23	–	> 50000 nM	> 83400	>86	–	>1600	>26477	6.27

From ChEMBL document CHEMBL4038304, “Chiral Indolylarylsulfone Non-Nucleoside Reverse Transcriptase Inhibitors as New Potent and Broad Spectrum Anti-HIV-1 Agents” (J Med Chem, 2017)
